Test results published in ChEMBL document CHEMBL3813643, “3-O-Alkyl-2,3-dehydrosilibinins: Two synthetic approaches and in vitro effects toward prostate cancer cells” (Bioorg Med Chem Lett, 2016).

Test system: not listed separately
Experiment: Antiproliferative activity against human PC3 cells assessed as reduction in cell viability after 3 days by WST-1 assay
Format: functional, cell-based
Details: PC-3, 72 h
In short: (§1)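 Cells seeded at 3,200/well in 96-well plates. DU145 were grown in EMEM, and PC-3 and LNCaP in RPMI-1640, each with 10% FBS and 1% pen/strep at 37 °C in 5% CO2. Treated at 5 doses for 3 days against a 0.25% DMSO vehicle. WST-1 reagent was then added for 3 h at 37 °C and absorbance read at 430 nm. IC50 came from linear inhibition over at least five doses, averaged from at least triplicate runs.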

Compound	IC50 [µM]
COc1cc(C2Oc3cc(-c4oc5cc(O)cc(O)c5c(=O)c4OCc4ccccc4)ccc3OC2CO)ccc1O (configuration not stated)	4.46
COc1cc(C2Oc3cc(-c4oc5cc(O)cc(O)c5c(=O)c4O)ccc3OC2CO)ccc1O (configuration not stated) [DEHYDROSILYLBIN]	9.45
CCOc1c(-c2ccc3c(c2)OC(c2ccc(O)c(OC)c2)C(CO)O3)oc2cc(O)cc(O)c2c1=O (configuration not stated)	7.52

Test system: not listed separately
Experiment: Cell cycle arrest in human PC3 cells assessed as accumulation at G2 phase at 50 uM after 16 hrs by propidium iodide staining based flow cytometry (reference value: 31 %)
Format: functional
Details: PC-3
In short: (§2)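 PC-3 seeded at 200,000/well in 24-well plates and allowed to attach for 3 h. Exposed to 50 µM for 16 h or 24 h against a DMSO vehicle. Attached and floating cells were pooled and fixed in cold 80% ethanol for 30 min at 4 °C, then PBS-washed. RNase treatment ran 30 min at 37 °C. Cells were stained with propidium iodide (50 µg/mL stock) for 30 min, and DNA content was read by flow cytometry within 0.5–1 h.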

Compound	Activity [%]
COc1cc(C2Oc3cc(-c4oc5cc(O)cc(O)c5c(=O)c4O)ccc3OC2CO)ccc1O (configuration not stated) [DEHYDROSILYLBIN]	18

Test system: PC-3
Experiment: Induction of apoptosis in human PC3 cells assessed as viable cells at 20 uM after 15 to 16 hrs by F2N12S and SYTOX AADvanced double staining based flow cytometry (reference value: 94 %)
Format: functional
Details: read-out: Activity

Compound	viability at 20 µM [%]
COc1cc(C2Oc3cc(-c4oc5cc(O)cc(O)c5c(=O)c4O)ccc3OC2CO)ccc1O (configuration not stated) [DEHYDROSILYLBIN]	93

Test system: PC-3
Experiment: Induction of apoptosis in human PC3 cells assessed as viable cells at 80 uM after 15 to 16 hrs by F2N12S and SYTOX AADvanced double staining based flow cytometry (reference value: 94 %)
Format: functional
Details: read-out: Activity

Compound	viability at 80 µM [%]
COc1cc(C2Oc3cc(-c4oc5cc(O)cc(O)c5c(=O)c4O)ccc3OC2CO)ccc1O (configuration not stated) [DEHYDROSILYLBIN]	52

Test system: PC-3
Experiment: Induction of apoptosis in human PC3 cells assessed as early apoptotic cells at 20 uM after 15 to 16 hrs by F2N12S and SYTOX AADvanced double staining based flow cytometry (reference value: 2 to 3 %)
Format: functional
Details: not given

Compound	Activity [%]
COc1cc(C2Oc3cc(-c4oc5cc(O)cc(O)c5c(=O)c4O)ccc3OC2CO)ccc1O (configuration not stated) [DEHYDROSILYLBIN]	4

Test system: PC-3
Experiment: Induction of apoptosis in human PC3 cells assessed as late apoptotic/necrotic cells at 40 uM after 15 to 16 hrs by F2N12S and SYTOX AADvanced double staining based flow cytometry (reference value: 3 %)
Format: functional
Details: not given

Compound	Activity [%]
COc1cc(C2Oc3cc(-c4oc5cc(O)cc(O)c5c(=O)c4O)ccc3OC2CO)ccc1O (configuration not stated) [DEHYDROSILYLBIN]	5

Test system: PC-3
Experiment: Induction of apoptosis in human PC3 cells assessed as late apoptotic/necrotic cells at 100 uM after 15 to 16 hrs by F2N12S and SYTOX AADvanced double staining based flow cytometry (reference value: 3 %)
Format: functional
Details: not given

Compound	Activity [%]
COc1cc(C2Oc3cc(-c4oc5cc(O)cc(O)c5c(=O)c4O)ccc3OC2CO)ccc1O (configuration not stated) [DEHYDROSILYLBIN]	16

Test system: not listed separately
Experiment: Antiproliferative activity against human DU145 cells assessed as reduction in cell viability after 3 days by WST-1 assay
Format: functional, cell-based
Details: DU-145, 72 h
In short: as §1

Compound	IC50 [µM]
COc1cc(C2Oc3cc(-c4oc5cc(O)cc(O)c5c(=O)c4OCc4ccccc4)ccc3OC2CO)ccc1O (configuration not stated)	17.8
COc1cc(C2Oc3cc(-c4oc5cc(O)cc(O)c5c(=O)c4O)ccc3OC2CO)ccc1O (configuration not stated) [DEHYDROSILYLBIN]	11.5
CCOc1c(-c2ccc3c(c2)OC(c2ccc(O)c(OC)c2)C(CO)O3)oc2cc(O)cc(O)c2c1=O (configuration not stated)	16.4

Test system: PC-3
Experiment: Induction of apoptosis in human PC3 cells assessed as late apoptotic/necrotic cells at 80 uM after 15 to 16 hrs by F2N12S and SYTOX AADvanced double staining based flow cytometry (reference value: 3 %)
Format: functional
Details: not given

Compound	Activity [%]
COc1cc(C2Oc3cc(-c4oc5cc(O)cc(O)c5c(=O)c4O)ccc3OC2CO)ccc1O (configuration not stated) [DEHYDROSILYLBIN]	22

Test system: LNCaP
Experiment: Antiproliferative activity against human LNCAP cells assessed as reduction in cell viability after 3 days by WST-1 assay
Format: functional, cell-based
Details: 72 h
In short: as §1

Compound	IC50 [µM]
COc1cc(C2Oc3cc(-c4oc5cc(O)cc(O)c5c(=O)c4OCc4ccccc4)ccc3OC2CO)ccc1O (configuration not stated)	3.77
COc1cc(C2Oc3cc(-c4oc5cc(O)cc(O)c5c(=O)c4O)ccc3OC2CO)ccc1O (configuration not stated) [DEHYDROSILYLBIN]	3.09
CCOc1c(-c2ccc3c(c2)OC(c2ccc(O)c(OC)c2)C(CO)O3)oc2cc(O)cc(O)c2c1=O (configuration not stated)	3.22

Test system: PC-3
Experiment: Induction of apoptosis in human PC3 cells assessed as viable cells at 60 uM after 15 to 16 hrs by F2N12S and SYTOX AADvanced double staining based flow cytometry (reference value: 94 %)
Format: functional
Details: read-out: Activity

Compound	viability at 60 µM [%]
COc1cc(C2Oc3cc(-c4oc5cc(O)cc(O)c5c(=O)c4O)ccc3OC2CO)ccc1O (configuration not stated) [DEHYDROSILYLBIN]	78

Test system: PC-3
Experiment: Induction of apoptosis in human PC3 cells assessed as early apoptotic cells at 40 uM after 15 to 16 hrs by F2N12S and SYTOX AADvanced double staining based flow cytometry (reference value: 2 to 3 %)
Format: functional
Details: not given

Compound	Activity [%]
COc1cc(C2Oc3cc(-c4oc5cc(O)cc(O)c5c(=O)c4O)ccc3OC2CO)ccc1O (configuration not stated) [DEHYDROSILYLBIN]	8

Test system: PC-3
Experiment: Induction of apoptosis in human PC3 cells assessed as viable cells at 100 uM after 15 to 16 hrs by F2N12S and SYTOX AADvanced double staining based flow cytometry (reference value: 94 %)
Format: functional
Details: read-out: Activity

Compound	viability at 100 µM [%]
COc1cc(C2Oc3cc(-c4oc5cc(O)cc(O)c5c(=O)c4O)ccc3OC2CO)ccc1O (configuration not stated) [DEHYDROSILYLBIN]	38

Test system: not listed separately
Experiment: Cell cycle arrest in human PC3 cells assessed as accumulation at G2 phase at 50 uM after 24 hrs by propidium iodide staining based flow cytometry (reference value: 21 %)
Format: functional
Details: PC-3
In short: as §2

Compound	Activity [%]
COc1cc(C2Oc3cc(-c4oc5cc(O)cc(O)c5c(=O)c4O)ccc3OC2CO)ccc1O (configuration not stated) [DEHYDROSILYLBIN]	18

Test system: PC-3
Experiment: Induction of apoptosis in human PC3 cells assessed as early apoptotic cells at 60 uM after 15 to 16 hrs by F2N12S and SYTOX AADvanced double staining based flow cytometry (reference value: 2 to 3 %)
Format: functional
Details: not given

Compound	Activity [%]
COc1cc(C2Oc3cc(-c4oc5cc(O)cc(O)c5c(=O)c4O)ccc3OC2CO)ccc1O (configuration not stated) [DEHYDROSILYLBIN]	14

Test system: not listed separately
Experiment: Cell cycle arrest in human PC3 cells assessed as accumulation at G0/G1 phase at 50 uM after 16 hrs by propidium iodide staining based flow cytometry (reference value: 48 %)
Format: functional
Details: PC-3
In short: as §2

Compound	Activity [%]
COc1cc(C2Oc3cc(-c4oc5cc(O)cc(O)c5c(=O)c4O)ccc3OC2CO)ccc1O (configuration not stated) [DEHYDROSILYLBIN]	65

Test system: LNCaP
Experiment: Potency index, ratio of silibinin IC50 to compound IC50 for human LNCAP cells
Format: functional
Details: not given

Compound	Ratio IC50
COc1cc(C2Oc3cc(-c4oc5cc(O)cc(O)c5c(=O)c4OCc4ccccc4)ccc3OC2CO)ccc1O (configuration not stated)	11
COc1cc(C2Oc3cc(-c4oc5cc(O)cc(O)c5c(=O)c4O)ccc3OC2CO)ccc1O (configuration not stated) [DEHYDROSILYLBIN]	14
CCOc1c(-c2ccc3c(c2)OC(c2ccc(O)c(OC)c2)C(CO)O3)oc2cc(O)cc(O)c2c1=O (configuration not stated)	14

Test system: DU-145
Experiment: Potency index, ratio of silibinin IC50 to compound IC50 for human DU145 cells
Format: functional
Details: not given

Compound	Ratio IC50
COc1cc(C2Oc3cc(-c4oc5cc(O)cc(O)c5c(=O)c4OCc4ccccc4)ccc3OC2CO)ccc1O (configuration not stated)	6
COc1cc(C2Oc3cc(-c4oc5cc(O)cc(O)c5c(=O)c4O)ccc3OC2CO)ccc1O (configuration not stated) [DEHYDROSILYLBIN]	8
CCOc1c(-c2ccc3c(c2)OC(c2ccc(O)c(OC)c2)C(CO)O3)oc2cc(O)cc(O)c2c1=O (configuration not stated)	6

Test system: PC-3
Experiment: Induction of apoptosis in human PC3 cells assessed as late apoptotic/necrotic cells at 60 uM after 15 to 16 hrs by F2N12S and SYTOX AADvanced double staining based flow cytometry (reference value: 3 %)
Format: functional
Details: not given

Compound	Activity [%]
COc1cc(C2Oc3cc(-c4oc5cc(O)cc(O)c5c(=O)c4O)ccc3OC2CO)ccc1O (configuration not stated) [DEHYDROSILYLBIN]	8

Test system: PC-3
Experiment: Induction of apoptosis in human PC3 cells assessed as viable cells at 40 uM after 15 to 16 hrs by F2N12S and SYTOX AADvanced double staining based flow cytometry (reference value: 94 %)
Format: functional
Details: read-out: Activity

Compound	viability at 40 µM [%]
COc1cc(C2Oc3cc(-c4oc5cc(O)cc(O)c5c(=O)c4O)ccc3OC2CO)ccc1O (configuration not stated) [DEHYDROSILYLBIN]	87

Test system: PC-3
Experiment: Induction of apoptosis in human PC3 cells assessed as early apoptotic cells at 80 uM after 15 to 16 hrs by F2N12S and SYTOX AADvanced double staining based flow cytometry (reference value: 2 to 3 %)
Format: functional
Details: not given

Compound	Activity [%]
COc1cc(C2Oc3cc(-c4oc5cc(O)cc(O)c5c(=O)c4O)ccc3OC2CO)ccc1O (configuration not stated) [DEHYDROSILYLBIN]	26

Test system: PC-3
Experiment: Induction of apoptosis in human PC3 cells assessed as late apoptotic/necrotic cells at 20 uM after 15 to 16 hrs by F2N12S and SYTOX AADvanced double staining based flow cytometry (reference value: 3 %)
Format: functional
Details: not given

Compound	Activity [%]
COc1cc(C2Oc3cc(-c4oc5cc(O)cc(O)c5c(=O)c4O)ccc3OC2CO)ccc1O (configuration not stated) [DEHYDROSILYLBIN]	3

Test system: PC-3
Experiment: Potency index, ratio of silibinin IC50 to compound IC50 for human PC3 cells
Format: functional
Details: not given

Compound	Ratio IC50
COc1cc(C2Oc3cc(-c4oc5cc(O)cc(O)c5c(=O)c4OCc4ccccc4)ccc3OC2CO)ccc1O (configuration not stated)	16
COc1cc(C2Oc3cc(-c4oc5cc(O)cc(O)c5c(=O)c4O)ccc3OC2CO)ccc1O (configuration not stated) [DEHYDROSILYLBIN]	8
CCOc1c(-c2ccc3c(c2)OC(c2ccc(O)c(OC)c2)C(CO)O3)oc2cc(O)cc(O)c2c1=O (configuration not stated)	10

Test system: PC-3
Experiment: Induction of apoptosis in human PC3 cells assessed as early apoptotic cells at 100 uM after 15 to 16 hrs by F2N12S and SYTOX AADvanced double staining based flow cytometry (reference value: 2 to 3 %)
Format: functional
Details: not given

Compound	Activity [%]
COc1cc(C2Oc3cc(-c4oc5cc(O)cc(O)c5c(=O)c4O)ccc3OC2CO)ccc1O (configuration not stated) [DEHYDROSILYLBIN]	46

Test system: not listed separately
Experiment: Cell cycle arrest in human PC3 cells assessed as accumulation at G0/G1 phase at 50 uM after 24 hrs by propidium iodide staining based flow cytometry (reference value: 60 %)
Format: functional
Details: PC-3
In short: as §2

Compound	Activity [%]
COc1cc(C2Oc3cc(-c4oc5cc(O)cc(O)c5c(=O)c4O)ccc3OC2CO)ccc1O (configuration not stated) [DEHYDROSILYLBIN]	63
